Source: PubChem BioAssay
ARNT TACC3 PPI = disrupts binding between human ARNT and TACC3. Q9Y6A5. AlphaScreen His-ARNT PAS-B/GST-TACC3 binding, luminescence; TACC3 fragment carries E629A point mutation. inhibition, % at 9.99 µM. 390,000 compounds, 0.66% hits. AID 623870;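 active means mean inhibition of replicates at least 50% and at least half of replicates each reaching 50%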;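 further: 0% = complete ARNT plus TACC3 wells and 100% = ARNT alone without TACC3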
CAL PDZ FP-1 = inhibitors of human CAL PDZ peptide binding; purified CAL PDZ, TMR-peptide fluorescence polarization, 1 h; inhibition, % at 20 µM; 330,000 compounds, 0.02% hits; AID 504414;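 active means highest replicate inhibition of at least 40%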;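 further: plate controls were DMSO neutral control wells for no effect and unlabeled competitor peptide control wells for full effect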
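Material – purified CerCALP PDZ construct · Detection – FP readout, S and P plane fluorescence · Measure – percent inhibition from loss of millipolarization · Controls – unlabelled peptide for full inhibition, DMSO wells as neutral · Probe or stimulus – TMR-labelled reporter peptide T*-PRC34 bound in PDZ groove · Times – 1 h at RT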
CAL PDZ FP-2 = inhibitors of human CAL PDZ peptide binding. Q9HD26. purified CAL PDZ, TMR-peptide fluorescence polarization, 1 h. inhibition, % at 24.9 µM. 300,000 compounds, 0.92% hits. AID 602252;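 active means mean inhibition of at least 30% with at least half of replicates also reaching 30%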;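 further: 0% = DMSO neutral control and 100% = excess unlabeled competitor peptide PRC23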
* = called active by the depositor; . = no result shown. A selection: hits, their analogues and other compounds. The true share with any hit is near 1.2%.

SMILES	ARNT TACC3 PPI	CAL PDZ FP-1	CAL PDZ FP-2
O=C(NCc1ccccc1)NC12CC3CC(CC(C3)C1)C2	2.3	-0.3	1.8
O=C(NC[C@@H]1[C@@H](c2ccccc2)[C@@H](CO)N1Cc1ccccn1)C1CCCC1	16.0	.	.
Cc1ccc(-n2ncc3c(=O)[nH]c(SCC(=O)N4CC(=O)Nc5ccccc54)nc32)cc1	-5.4	0.2	-1.5
Cc1cccc(N2CCN(CC3CCCCC3)CC2)c1C	-11.0	-1.1	47.2*
COc1ccc(C2c3c(nc[nH]c3=O)Oc3nc[nH]c(=O)c32)cc1	3.6	-0.8	-6.1
CCc1ccc(C(c2ccc(CC)cc2)C(Cl)Cl)cc1	.	-0.3	-1.4
CCOC(=O)N1CCN(C(=O)CNCc2cccs2)CC1	3.7	-2.1	46.8*
CCOC(=O)c1cnc2ncnn2c1N	-9.9	0.5	51.5*
Fc1ccc(NC(=S)Nc2ccc3nccnc3c2)cc1	63.8*	-2.7	-6.5
CC1(C)Cc2ccccc2C(NNC(=O)c2ccccn2)=N1	66.3*	0.1	-4.5
CC(C)N(C(C)C)S(=O)(=O)c1ccc(NN)nc1	-3.3	-4.2	-2.4
Cc1onc(-c2ccccc2)c1C(=O)NC(=S)NNC(=O)c1ccc(O)cc1	21.3	0.2	0.2
Cc1ccc(S(=O)(=O)NCC(=O)OCC(=O)NC2CCCCC2)cc1	8.7	-0.6	-9.5
Cc1c(CC(=O)O)c(=O)oc2cc3occ(-c4ccccc4)c3cc12	-9.6	-2.0	-8.5
COc1cc(C(=O)NCC(=O)OCC(=O)Nc2nnc(-c3ccccc3)o2)cc(OC)c1OC	.	-3.4	-4.0
CCN(C(=O)CN1C(=O)/C(=C/c2ccccc2F)SC1=S)C1CCS(=O)(=O)C1 (stereo not drawn)	-3.0	0.1	75.3*
COc1ccc(C(=O)CCC(C)(C)[N+](=O)[O-])cc1OC	-4.3	-0.2	33.0*
OC(CNCC1CCCO1)Cn1c2ccc(Cl)cc2c2cc(Cl)ccc21 (stereo not drawn)	5.0	-1.2	43.8*
CN1CCN(CCCNC(=O)CCCOc2cc(=O)n(C)c3ccccc23)CC1	-1.3	-2.4	2.3
O=C(C[C@H]1CC[C@@H]2[C@H](COC[C@@H](O)CN2Cc2ccc(F)cc2)O1)NCc1ccccc1Cl	-2.5	.	.
NCCCCCCNC(=O)[C@@H]1C[C@@H]2C(=O)N[C@@H](Cc3ccccc3)C(=O)N2[C@@H]1c1ccc(O)cc1	-4.6	.	.
CCN1CCCc2cc(CN(CCN3CCOCC3)C(=S)Nc3cccc(C)c3)ccc21	32.8	-1.4	52.5*
COC(=O)C1=CN(Cc2ccc(F)cc2)C=C(C(=O)OC)C1c1cc(OC)c(OC)c(OC)c1	-31.7	-3.2	-4.3
COc1cc(/C=N/Nc2ccccn2)cc(OC)c1O	66.5*	-2.1	-4.7
Cc1cccc(C)c1NC(=O)C(=O)NCCCN1CCOCC1	-9.6	-0.6	-1.7
SMILES	ARNT TACC3 PPI	CAL PDZ FP-1	CAL PDZ FP-2
O=C(C[C@H]1C=C[C@@H](NS(=O)(=O)c2ccc(F)cc2)[C@H](CO)O1)N1CCN(c2ccccc2)CC1	-0.2	.	.
O=C(c1ccccc1)N1Cc2ccccc2[C@@H]2OC(c3ccc(OCCCO)cc3)=N[C@]2(Cc2ccccc2)C1=O	1.3	.	.
O=C(C[C@H]1C[C@@H]2c3cc(NC(=O)Nc4ccccc4F)ccc3O[C@@H]2[C@H](CO)O1)NCc1ccc2c(c1)OCO2	3.0	.	.
C/C=C/c1ccc([C@@H]2[C@@H](CO)N(Cc3ccccn3)[C@H]2CNC(=O)CC)cc1	3.3	.	.
C[C@@H]1CN([C@@H](C)CO)C(=O)c2cccc(NC(=O)Nc3ccc4c(c3)OCO4)c2O[C@@H]1CN(C)Cc1ccc(C(F)(F)F)cc1	8.0	.	.
Oc1ccc(N=Nc2ccccc2-c2nn[nH]n2)c(O)c1	67.5*	-0.5	1.7
CCCN1[C@@H]2c3ccc(C4=CCCCC4)c(=O)n3C[C@H]1[C@H](CO)[C@H]2C(=O)NCC	-4.7	.	.
